The values below come from ChEMBL document CHEMBL3877298, “Discovery of benzimidazole derivatives as modulators of mitochondrial function: A potential treatment for Alzheimer's disease” (Eur J Med Chem, 2017).

Data set [1] is described as follows: Cytotoxicity against mouse HT22 cells assessed as cell viability at 5 uM after 24 hrs by MTT assay relative to control. It is filed as toxicity, HT-22. The note with it: read-out: Activity. In a few lines:
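MTT was added for 2 h, then solubilising solution (10% Triton X-100 in isopropanol with 0.1 M HCl) for 2 h more. Absorbance read at 560 nm; % inhibition normalised to vehicle, and viability taken from compound-only wells.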
For orientation: Tetrazolium dyes change colour on reduction, which living cells bring about.

Data set [2] addresses Translocator protein (Mus musculus) (UniProt P50637). As to the kind of experiment: Inhibition of TSPO in mouse HT22 cells assessed as protection against amyloid beta (1 to 42)-induced mitochondrial membrane potential loss by measuring recovery of ATP production at 5 uM preincubated for 10 mins followed by amyloid beta (1 to 42) addition measured after 7 hrs by luciferase reporter gene assay relative to control. It is filed as cell-based. Further details: scale not given: the % may be the effect or the level left. The note with it: HT-22. In a few lines:
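HT22 cells at 7000 per well were given compound (5 µM) for 10 min at 37 °C, then Aβ1-42 (5 µM) or DMSO vehicle, and incubated 7 h. Cells were washed, lysed in 1% Triton X-100, and protein-equalised by BCA. ATP was measured by luciferin/luciferase luminescence and normalised to vehicle.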
For orientation: In a reporter assay the amount or activity of a reporter protein is the signal.

Data set [3] has the same target. The data set can be described thus: Inhibition of TSPO in mouse HT22 cells assessed as protection against amyloid beta (1 to 42)-induced mitochondrial membrane potential loss by measuring recovery of mitochondrial membrane potential at 5 uM preincubated for 10 mins followed by amyloid beta (1 to 42) addition measured every 1 hr for 3 hrs by JC1 staining based fluorescence assay relative to control. The note with it: HT-22. Further details: scale not given: the % may be the effect or the level left. It is filed as cell-based. The gist of the method: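 HT22 cells at 30,000 per well were loaded with 7.5 µM JC-1 in phenol red-free Opti-MEM for 1 h 15 min at 37 °C, then washed. Cells were treated with compound (5 µM) and Aβ1-42 (5 µM); vehicle wells received DMSO. Green (485/535) and red (560/595) fluorescence were read hourly for 3 h. Recovery was normalised between Aβ-damaged (0%) and normal (100%) ratio.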

Data set [4] shares this target. The data set can be described thus: Inhibition of TSPO in mouse HT22 cells assessed as inhibition of amyloid beta (1 to 42)-induced ROS generation at 5 uM after 6 hrs by DCFDA staining based fluorescence assay relative to control. It is filed as cell-based. The note with it: HT-22.
Data set [5] has the same target. The data set can be described thus: Inhibition of TSPO in mouse HT22 cells assessed as inhibition of amyloid beta (1 to 42)-induced toxicity at 5 uM after 24 hrs by MTT assay relative to control. It is filed as cell-based. The note with it: HT-22. In a few lines:
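HT22 cells at 5000 per well were treated with compound (5 µM), with or without Aβ1-42 (5 µM), for 24 h at 37 °C. MTT was added for 2 h, then solubilising solution (10% Triton X-100 in isopropanol with 0.1 M HCl) for 2 h more. Absorbance read at 560 nm; % inhibition normalised to vehicle, and viability taken from compound-only wells.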

Molecules are shown by their SMILES.

Chain of Translocator protein (Mus musculus) (P50637 whole entry, looked up): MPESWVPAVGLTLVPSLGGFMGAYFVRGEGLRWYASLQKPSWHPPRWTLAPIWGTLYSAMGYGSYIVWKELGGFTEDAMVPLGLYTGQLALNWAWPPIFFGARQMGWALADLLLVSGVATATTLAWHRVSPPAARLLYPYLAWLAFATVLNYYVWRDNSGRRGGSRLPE

For the compound `CN1CCC(NC(=O)c2ccc(Cn3c(Cc4c(Cl)cccc4Cl)nc4ccccc43)cc2)CC1`, the viability at 24 h, 5 µM in data set [1] worked out at 94%. In addition, the Activity came out at 8% in data set [2] and 81% in data set [3].

For `O=C(Cn1c(SCc2ccc(F)cc2)nc2ncccc21)Nc1ccc2c(c1)OCO2`, the Activity in data set [3] is -7%.

As to `Cc1c(Cl)cccc1NC(=O)Cn1c(SCc2ccccc2F)nc2ccncc21`, the Activity in data set [3] is 30%. Regarding `CCCSCCNC(=O)c1ccc(Cn2c(SCc3ccccc3)nc3ncccc32)cc1`, the Activity in data set [3] is 23%. `COc1ccc(OC)c(-c2nc3ccccc3n2CC(=O)Nc2cc(C(C)C)ccc2C)c1`: the Activity in data set [3] was determined as 41%. With `CC(C)(C)c1cc(NC(=O)Cn2c(Cc3ccc(Cl)c(Cl)c3)nc3ccccc32)cc(C(C)(C)C)c1`, the Activity in data set [3] stood at 42%. Still for that read-out and setting: the result for `O=C(NCCCc1cccs1)c1ccc(Cn2c(SCc3ccc(F)cc3)nc3ncccc32)cc1` reads 46%. With `O=C(NCCCN1CCOCC1)c1ccc(Cn2c(Cc3c(Cl)cccc3Cl)nc3ccccc32)cc1`, the viability at 24 h, 5 µM in data set [1] was 98%. For the same compound, the figures for the Activity in data set [2] and in data set [3] were 1% and 76%, respectively. Regarding `O=C(NCCN1CCCCC1)c1ccc(Cn2c(SCc3ccc(F)cc3)nc3ncccc32)cc1`, in data set [3], the Activity was 45%. With `CC[C@@H](C(=O)Nc1ccccc1OC)n1c(SCc2ccc(C)cc2)nc2ccncc21`, in data set [3], the Activity stood at 43%. By inhibition is commonly meant how much of the control response was suppressed. `COc1ccc(OC)c(Cc2nc3ccccc3n2CC(=O)Nc2cc(Cl)cc(Cl)c2)c1`: in data set [1], the viability at 24 h, 5 µM was in the range of 81 to 82%. The inhibition in data set [4] was 0%; in data set [5], 12%. Moreover, the results for the Activity in data set [2] and in data set [3] were 94% and 68%, respectively.

As to `Cc1ccc(C(C)C)c(OC[C@H](O)Cn2c(Cc3ccccc3)nc3ccccc32)c1`, the Activity in data set [3] worked out at 53%.

With `O=C(Cn1c(-c2cc(Cl)ccc2Cl)nc2ccc(Cl)cc21)Nc1cc(Cl)cc(Cl)c1`, in data set [3], the Activity came out at 18%. As to `CC(C)(C)c1cc(NC(=O)Cn2c(Cc3ccccc3)nc3ccccc32)cc(C(C)(C)C)c1`, in data set [3], the Activity was found to be 29%.

Regarding `Cc1ccc(C(C)C)cc1NC(=O)Cn1c(-c2cc(Cl)ccc2Cl)nc2ccccc21`, in data set [1], the viability at 24 h, 5 µM was determined as 93%. Also, the Activity in data set [2] turned out to be 0%; in data set [3], 91%. Turning to `Cc1ccc(C(C)C)cc1NC(=O)Cn1c(Cc2ccccc2)nc2ccccc21`, the Activity in data set [3] amounted to 24%. Consider `O=C(Cn1c(Cc2ccccc2)nc2ccccc21)Nc1cc(Oc2ccc(-c3ccccc3)cc2)ccc1F`, for which the Activity in data set [3] was determined as 0%. Regarding `CCCN(CCC)C(=O)Cn1c(SCc2cccc(Cl)c2)nc2ccncc21`, the Activity in data set [3] was 34%. On the same count and under the same terms, to `O=C(CCn1c(-c2ccc(Cl)cc2)nc2ccccc21)Nc1ccccc1F` belongs 65%; to `COc1ccc(NC(=O)Cn2c(SCc3cc(C)ccc3C)nc3ccncc32)c(OC)c1OC`, 43%. On to `COc1ccc(OC)c(Cc2nc3ccccc3n2CC(=O)Nc2cc(C(C)C)ccc2C)c1`, for which, in data set [1], the viability at 24 h, 5 µM came out at 96%. Moreover, the figures for the Activity in data set [2] and in data set [3] were 0% and 81%, respectively.

For the compound `O=C(Cn1c(-c2ccccc2)nc2ccccc21)Nc1cc(Cl)cc(Cl)c1`, the Activity in data set [3] came out at 69%. Regarding `O=C(NCCCc1ccco1)c1ccc(Cn2c(SCc3ccc(F)cc3)nc3ncccc32)cc1`, in data set [3], the Activity was found to be 52%.

With `O=C(Cn1c(-c2cc(Cl)ccc2Cl)nc2ccccc21)Nc1cc(Cl)cc(Cl)c1`, in data set [1], the viability at 24 h, 5 µM was 107%. Besides, the Activity turned out to be 0% in data set [2] and 91% in data set [3].

As to `Cc1ccc(Cn2c(SCc3ccc(F)cc3)nc3ncccc32)cc1`, the Activity in data set [3] worked out at 15%. Regarding `COc1ccc(CC(=O)Cn2c(SCc3ccc(F)cc3)nc3ccncc32)c(OC)c1`, the Activity in data set [3] was 34%.

`CN1CCN(CCCNC(=O)c2ccc(Cn3c(Cc4c(Cl)cccc4Cl)nc4ccccc43)cc2)CC1`: the Activity in data set [3] worked out at 86%. Still for that read-out and setting: the result for `CCN1CCCC1CNC(=O)c1ccc(Cn2c(SCc3ccc(F)cc3)nc3ncccc32)cc1` (stereo unspecified) reads 61%.

`O=C(NCCCN1CCCC1)c1ccc(Cn2c(Cc3c(Cl)cccc3Cl)nc3ccccc32)cc1`: the viability at 24 h, 5 µM in data set [1] fell in the range of 100 to 101%. In addition, the inhibition in data set [4] amounted to 15%; in data set [5], 12%. Besides, the Activity came to 31% in data set [2] and 79% in data set [3]. `CCCN(CCC)C(=O)Cn1c(SCc2ccc(F)cc2)nc2ccccc21`: the Activity in data set [2] is 20%; in data set [3], 57%. With `Cc1ccc(C(C)C)cc1NC(=O)Cc1nc2ccccc2n1Cc1ccc(C(=O)NCCCN(C)C)cc1`, the viability at 24 h, 5 µM in data set [1] turned out to be 97%. Besides, the Activity in data set [2] turned out to be 14%; in data set [3], 68%. For `CCN(CC)CCCNC(=O)c1ccc(Cn2c(SCc3ccc(F)cc3)nc3ncccc32)cc1`, the Activity in data set [3] was 38%. On the same count and under the same terms, to `Cc1cccc(C(C)(C)C)c1NC(=O)Cn1c(Cc2ccccc2)nc2ccccc21` belongs 38%; to `CCN1CCCC1CNC(=O)c1ccc(Cn2c(CC(=O)Nc3cc(C(C)C)ccc3C)nc3ccccc32)cc1` (stereo unspecified), 68%. On to `C=CCN(C(=O)Cn1c(SCc2ccc(F)cc2)nc2ccncc21)c1ccccc1`, for which the Activity in data set [3] was -1%.

Regarding `CCC1CCCCN1C(=O)Cn1c(SCc2cccc(C(F)(F)F)c2)nc2ncccc21` (stereo unspecified), the Activity in data set [3] was determined as 25%. On to `Cc1ccc(C(C)C)cc1NC(=O)Cc1nc2ccccc2n1Cc1ccc(C(=O)NCCCN2CCCCC2)cc1`, for which the viability at 24 h, 5 µM in data set [1] turned out to be 100%. Further, the Activity in data set [2] worked out at 23%; in data set [3], 80%. For `CN(C)C(=O)c1ccc(Cn2c(Cc3c(Cl)cccc3Cl)nc3ccccc32)cc1`, the Activity in data set [3] was determined as 73%. With `COc1ccc(NC(=O)Cn2c(SCc3ccc(C)cc3)nc3ccncc32)c(OC)c1OC`, the Activity in data set [3] was 27%. Consider `O=C(c1ccc(CSc2nc3ncccc3n2Cc2ccc(F)cc2)cc1)N1CCCCC1`, for which the Activity in data set [3] came out at 37%. As for `Cc1ccc(C(C)C)cc1NC(=O)Cn1c(-c2cc(Cl)ccc2Cl)nc2cc(Cl)ccc21`, the viability at 24 h, 5 µM in data set [1] worked out at 78%. Also, the Activity in data set [2] was determined as 3%; in data set [3], 60%. On to `COc1ccc(OC)c(-c2nc3ccccc3n2CC(=O)Nc2cc(Oc3ccc(-c4ccccc4)cc3)ccc2F)c1`, for which the Activity in data set [3] worked out at 0%. Turning to `CC(C)(C)c1cc(NC(=O)Cn2c(-c3ccccc3)nc3ccccc32)cc(C(C)(C)C)c1`, the viability at 24 h, 5 µM in data set [1] was 71%. For the same compound, the results for the Activity in data set [2] and in data set [3] were 4% and 86%, respectively. In the case of `Cc1ccc(C(C)C)cc1NC(=O)Cn1c(Cc2ccc(Cl)c(Cl)c2)nc2ccccc21`, the Activity in data set [3] was 57%. `O=C(NCCN1CCCCC1)c1ccc(Cn2c(Cc3c(Cl)cccc3Cl)nc3ccccc32)cc1`: the viability at 24 h, 5 µM in data set [1] worked out at 87%. For the same compound, the Activity turned out to be 4% in data set [2] and 89% in data set [3]. On to `Cc1cccc(C(C)(C)C)c1NC(=O)Cn1c(-c2ccccc2)nc2ccccc21`, for which, in data set [1], the viability at 24 h, 5 µM lay within 65 to 95%. For the same compound, the inhibition in data set [4] amounted to 0%; in data set [5], 16%. The Activity amounted to 55% in data set [2] and 65% in data set [3]. Regarding `Cc1ccc(C(C)C)cc1NC(=O)Cn1c(-c2ccccc2)nc2ccccc21`, the viability at 24 h, 5 µM in data set [1] amounted to 67%. Moreover, the Activity in data set [2] was determined as 19%; in data set [3] it was 63%.

Turning to `Cc1cccc(C(C)(C)C)c1NC(=O)Cn1c(-c2cc(Cl)ccc2Cl)nc2ccccc21`, the Activity in data set [3] was 41%. Turning to `CCCSCCCNC(=O)c1ccc(CSc2nc3ncccc3n2Cc2cccc(C)c2)cc1`, in data set [3], the Activity came out at 58%. In the case of `O=C(Cn1c(-c2cc(Cl)ccc2Cl)nc2cc(Cl)ccc21)Nc1cc(Cl)cc(Cl)c1`, the Activity in data set [3] was 77%. Same read-out and setting: the result for `O=C(NCCN1CCOCC1)c1ccc(Cn2c(SCc3ccc(F)cc3)nc3ncccc32)cc1` reads 47%.
